RORa activator: activators of orphan receptor RORA, primary screen, cell-based, luminescence; Nuclear receptor ROR-alpha (Homo sapiens), P35398; CHO-K1 Gal4-RORA LBD luciferase reporter; percent increase over mock-subtracted basal signal; activation, % at 10 µM; hit rate 1.5% among 65,000; AID 560, 2006;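 active = activation above the mean of all tested compounds plus 3 SD, cut at about 49% in these data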
MMP13 inh: human MMP13 inhibitors, primary screen, biochemical, FRET peptide cleavage | MMP-13 fTHP FRET cleavage, Mca fluorescence | Collagenase 3 (Homo sapiens), P45452 | hit rate 0.07% among 65,000 | inhibition, % at 4 µM;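 active = inhibition above the mean of compound-free control plate wells plus 3 SD, cut at about 14% in these data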
ROCK2 blocker: inhibitors of human ROCK2 kinase, primary screen, biochemical, high-throughput, luminescence; Rho-associated protein kinase 2 (Homo sapiens), O75116; purified ROCK2, Kinase-Glo ATP depletion luminescence; inhibition, % at 6 µM; hit rate 0.35% among 60,000; AID 604, 2007;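 active = inhibition above the screen-wide mean inhibition plus 3 SD, cut at about 18% in these data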
JNK3 blocker: JNK3 kinase activity inhibitors, primary screen, biochemical, human, purified enzyme; inhibition, % at 8 µM; hit rate 0.61% among 60,000; HTS; in the data active = inhibition above about 17%
PKA kinase inh: inhibitors of human PKA kinase activity, primary screen, biochemical, ATP-depletion luminescence, Kemptide substrate; cAMP-dependent protein kinase catalytic subunit alpha (Homo sapiens), P17612; PKA Kemptide phosphorylation, Kinase-Glo ATP luminescence; inhibition, % at 6 µM; hit rate 0.1% among 65,000; AID 524, 2006;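 active = inhibition above the screen-wide mean inhibition plus 3 SD, cut at about 21% in these data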
SF-1 act: activators of human SF-1, primary screen, cell-based, CHO-K1, Gal4-SF-1 LBD, luciferase luminescence; CHO-K1 Gal4-SF-1 LBD luciferase reporter; % increase over DMSO SF-1-specific signal; activation, % at 10 µM; hit rate 1.9% among 65,000; AID 522, 2006;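 active = activation above the mean activation of all tested compounds plus 3 SD, cut at about 50% in these data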
Target sequence (Q13285 whole entry, looked up, the tested form may be a part): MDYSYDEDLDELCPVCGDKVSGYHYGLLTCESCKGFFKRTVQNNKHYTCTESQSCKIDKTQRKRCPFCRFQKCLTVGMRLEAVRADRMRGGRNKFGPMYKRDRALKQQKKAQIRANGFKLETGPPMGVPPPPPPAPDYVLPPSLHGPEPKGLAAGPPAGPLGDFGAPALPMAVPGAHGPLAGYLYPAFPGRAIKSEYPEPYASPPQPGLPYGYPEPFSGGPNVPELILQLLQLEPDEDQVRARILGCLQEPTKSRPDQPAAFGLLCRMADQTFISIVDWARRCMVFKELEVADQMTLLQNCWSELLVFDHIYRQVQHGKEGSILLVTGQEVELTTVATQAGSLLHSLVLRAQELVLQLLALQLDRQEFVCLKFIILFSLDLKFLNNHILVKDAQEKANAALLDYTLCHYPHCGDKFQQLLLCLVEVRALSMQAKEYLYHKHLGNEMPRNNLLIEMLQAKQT
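material = CHO-K1 cells with Gal4–hSF-1 LBD chimera plus Gal4-driven luciferase | compound = 10 µM single point, 1% DMSO | incubation = 20 h compound exposure at 37 °C after 1 h cell settling | measured by = SteadyLite luciferase luminescence | evaluation = percent activation relative to DMSO median and mock-transfected background | control set = DMSO negative control and −SF1 background wells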
Of the large screens only hits and unclear results are named; the others gave an inactive call. Rows were chosen to be rich in hits. Some 3.4% of all compounds tested hit in one or more screens of this group.

COC(=O)c1sc(NC(=O)C2CCCCC2C(=O)O)c(C(=O)OC)c1C (stereo not drawn)	none
CN(C)c1ccc(CN(C(=O)C2COc3ccccc3O2)C2CCS(=O)(=O)C2)cc1 (stereo not drawn)	none
c1cncc(-c2nnc(-c3ccco3)o2)c1	none
Cc1csc(OCc2ccc(C#N)cc2)n1	none
CC(C)CC(NS(=O)(=O)c1ccc2c(c1)oc(=O)n2C)C(=O)NCc1cccnc1 (stereo not drawn)	none
Cc1nc2ccccn2c1/C(O)=C1\C(=O)C(=O)N(CCCN(C)C)C1c1ccc(Cl)cc1 (stereo not drawn)	none
COc1cccc(CNc2ccc3c(c2)ncn3C(C)C)c1OC	SF-1 act 55
COc1ccc(NC(=O)c2ccc3c(c2)OCO3)cc1Cl	SF-1 act 53.2
N#Cc1c(-c2ccco2)nc(SCc2ccc(F)cc2)[nH]c1=O	JNK3 blocker 32.9
COc1ccc(-c2nc3ccccc3s2)cc1O	none
CCc1ccc(-c2ccc(C(=O)O)cc2)nc1	SF-1 act 85
CCC(=O)Nc1ccc(-c2nnc(SCC(=O)NCC3CCCO3)n2C)cc1 (stereo not drawn)	none
c1ccc2c(c1)oc1c(Nc3ccc4c(c3)OCO4)ncnc12	RORa activator 83, SF-1 act 92
COc1ccc2c(c1)CCc1c(C(=O)NCCN3CCOCC3)noc1-2	none
CC(=O)c1c(C)nn(C(=O)c2cccs2)c1C	none
COC(=O)c1ccc(NC(=O)Cn2nnc3ccccc32)cc1	SF-1 act 75.6
CC(=O)N1CCN(c2ccc(NC(=O)c3ccc4c(c3)OCCO4)cc2)CC1	none
Cc1ccc2nc(C(F)OC(F)(F)F)[nH]c2c1 (stereo not drawn)	none
CN1CCc2c(sc3c2C(=O)NC(c2cccc(OC(=O)c4cccs4)c2)N3)C1 (stereo not drawn)	RORa activator 62.3, SF-1 act 57.9
Cc1ccc(-c2nnc3c4ccccc4c(C)nn23)cc1NC(=O)c1ccco1	none
CCc1cccc(NC(=O)Nc2cccs2)c1	RORa activator 63
CCCCC1CCC(c2nc(-c3ccccn3)no2)CC1 (stereo not drawn)	SF-1 act 52.4
CCOC(=O)c1oc2ccc(CNCCO)c(Cl)c2c1C	SF-1 act 66
COc1ccc(OC)c2sc(NC(=O)c3ccc(Cl)s3)nc12	none
O=S(=O)(c1ccc(Br)s1)n1cccn1	none
Cc1ccc2c(c1)c(C)cc(=O)n2CCC(=O)O	none
CN(C)S(=O)(=O)c1ccc(C(=O)NCCOc2ccccc2)cc1	SF-1 act 56
CN1C(=O)/C(=C2/C=Cc3ccccc3N2CCCS(=O)(=O)O)SC1=S	MMP13 inh 18
CCn1ccc(C(=O)Nc2ccc(Cl)cn2)n1	RORa activator 58.8, SF-1 act 77.8
Cc1nc2cc(CO)ccc2n1C	none
Cc1cccc(/N=C/c2c(O)n(-c3cc(Cl)ccc3N3CCOCC3)c(=O)c3ccccc23)n1	none
CCn1ccc(C(=O)Nc2ccc(N(C)C(C)=O)cc2)n1	none
CC(=O)N1CCc2cc(NC(=O)c3ccc(C)cc3)ccc21	none
COC(=O)c1ccc(NC(=O)c2cccc(OC)c2)cc1	RORa activator 48.7
O=C(CSc1nnc(-c2cccnc2)n1-c1ccccc1)Nc1ccc2c(c1)OCO2	none
CN1C=CC(=C2C(=O)c3ccccc3C2=O)C=C1	RORa activator 52, JNK3 blocker 32
CCN(CC)c1ccc(NC(=O)c2cnc3ccccn3c2=O)c(C)c1	none
COc1ccc(C)cc1NC(=O)C1CCCN(S(=O)(=O)c2c(C)noc2/C=C/N(C)C)C1 (stereo not drawn)	none
c1ccc(Nc2ncnc3c2oc2ccccc23)cc1	SF-1 act 65
O=c1oc2ccccc2n1CSc1nc2ccccc2s1	RORa activator 66.1, SF-1 act 52.1
c1ccc2c(c1)oc1c(NCCN3CCOCC3)ncnc12	none
COCCNC(=O)c1noc2c1CCc1cc(OC)ccc1-2	SF-1 act 72.0
COCCNC(=O)C1CCN(S(=O)(=O)c2ccccc2)CC1	none
O=C(c1ccc(N2CCNCC2)cc1)c1cccnc1	none
CCOC(=O)C1CCCN(c2nc3ccccc3nc2C(C#N)C(=O)OCC)C1 (stereo not drawn)	MMP13 inh 14
Clc1ccccc1Cn1nnc(-c2cccs2)n1	SF-1 act 50.8
CN1CCN(c2ccc(NC(=O)c3ccc4c(c3)OCO4)cc2)CC1	SF-1 act 61.1
CCc1ccc(NC(=O)c2cc(C(C)C)on2)cc1	RORa activator 62
O=C(CCCc1cccs1)Nc1nc2c(s1)CCCC2	SF-1 act 73.2
Cn1c(CSc2nc3ccccc3s2)nc2ccccc21	SF-1 act 70.7
COC(=O)c1[nH]c2ccc(C)cc2c1NC(=O)CN1CCCc2ccccc21	none
COC(=O)c1ccccc1OC(=O)c1ccc(Br)o1	none
CCC(=O)Nc1cc(NC(=O)CSc2ncc(-c3ccc(F)cc3)n2Cc2ccco2)ccc1C	RORa activator 55, SF-1 act 69
Cc1ccsc1C(=O)OCC(=O)Nc1sccc1C(N)=O	SF-1 act 74.5
CCOC(=O)CNC(=O)c1ccc2c(c1)OCCO2	SF-1 act 53
Cn1c(C(=O)N2CCc3ccccc32)cc2c(=O)n3ccccc3nc21	none
CCCCOc1ccc(C(=O)Nc2ccncc2)cc1	none
Cn1c(C(=O)N2CCCC(C(=O)N3CCN(C(=O)c4ccco4)CC3)C2)cc2sccc21 (stereo not drawn)	ROCK2 blocker 83.5
Cc1ccc(-c2nc3cccnc3s2)cc1NC(=O)c1ccco1	SF-1 act 59
CC1CCc2ccccc2N1C(=O)c1cccs1 (stereo not drawn)	none
CCCCS(=O)(=O)Nc1ccc(Cc2ccncc2)cc1	none
Cc1csc2ncc(C(=O)Nc3ccon3)c(=O)n12	none
Cc1ccc2nc(C(O)C(O)c3nc4ccc(C)cc4[nH]3)[nH]c2c1 (stereo not drawn)	SF-1 act 51 (no result: ROCK2 blocker, JNK3 blocker)
CCOC(=O)c1c(C)[nH]c(C(=O)COC(=O)c2oc3ccc(OC)cc3c2C)c1C	none
O=C(N1CCCC1)N1CCN(c2ncnc3c(-c4ccc(Cl)cc4)nsc23)CC1	none
CC(=O)Nc1cc(OC(C)=O)c2nonc2c1OC(C)=O	ROCK2 blocker 84, JNK3 blocker 47
COc1c(C)cc(Br)cc1C(=O)Nc1ccc(N2CCN(S(C)(=O)=O)CC2)cc1	none
